According to article PMC9064899 (The FEBS journal, 2021):

How the values were obtained:
[1] = target: T1, UBIAD1 C147S (Homo sapiens, UniProt Q9Y5Z9); assay: Cell-based UBIAD1 functional assay; conditions: 1 μM vitamin K3
T1 sequence (Q9Y5Z9 2-338): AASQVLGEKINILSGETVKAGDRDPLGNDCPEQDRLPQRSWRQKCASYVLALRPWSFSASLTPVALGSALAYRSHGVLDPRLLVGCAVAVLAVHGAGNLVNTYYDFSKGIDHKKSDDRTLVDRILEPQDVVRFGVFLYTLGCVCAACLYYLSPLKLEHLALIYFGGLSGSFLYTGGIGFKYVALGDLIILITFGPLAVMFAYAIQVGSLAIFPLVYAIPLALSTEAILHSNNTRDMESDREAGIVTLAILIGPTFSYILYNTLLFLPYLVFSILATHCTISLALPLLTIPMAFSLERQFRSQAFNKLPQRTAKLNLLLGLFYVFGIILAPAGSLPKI
Outline: (§1)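 Wild-type or mutant human UBIAD1 in pCI-neo was transiently transfected into Ubiad1-knockout FIXgla-PC/HEK293 cells (DMEM/F12, 10% FBS). […] After 24 h, carboxylated FIXgla-PC in the medium was measured by ELISA. Activity was normalized to wild type (100%), and EC50 came from a curve fit. Mean ± SD, n=3 independent experiments.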

[2] = target: T2, UBIAD1 D240N (Homo sapiens, UniProt Q9Y5Z9, D240N); assay: Cell-based UBIAD1 functional assay
T2 sequence (Q9Y5Z9 1-338 D240N): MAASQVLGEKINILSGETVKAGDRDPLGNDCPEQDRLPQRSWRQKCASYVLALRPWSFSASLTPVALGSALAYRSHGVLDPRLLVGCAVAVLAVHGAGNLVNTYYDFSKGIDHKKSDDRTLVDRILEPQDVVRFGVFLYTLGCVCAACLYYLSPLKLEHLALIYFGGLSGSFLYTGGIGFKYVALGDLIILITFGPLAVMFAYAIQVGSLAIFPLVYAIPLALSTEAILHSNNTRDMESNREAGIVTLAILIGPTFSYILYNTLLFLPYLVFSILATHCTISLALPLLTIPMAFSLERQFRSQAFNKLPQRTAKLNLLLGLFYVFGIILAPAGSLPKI
Outline: as §1

Structure (SMILES): CC1=CC(=O)c2ccccc2C1=O [vitamin K3, menadione]
- Vitamin K-dependent carboxylation Activity ± SD [1]: 100.5 ± 3.7%
- EC50 [2]: 11.2 ± 1.5 nM
- Vitamin K-dependent carboxylation Activity ± SD ([2]; D240N, 1 μM vitamin K3): 107.8 ± 2.5%
